In ChEMBL document CHEMBL1139237, “Identification of inhibitors of N5-carboxyaminoimidazole ribonucleotide synthetase by high-throughput screening” (Bioorg Med Chem, 2009):
Activity calls are given as the source filed them. The calls are words filed in the database; no cut-off is given here.

Legend:
[1] = Inhibition of Escherichia coli N5-CAIR synthetase using variable amount of aminoimidazole ribonucleotide and fixed ATP by ATPase assay
How it was run: (§1)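 PK/LDH-coupled assay at 37 °C in HEPES pH 7.5, KCl, MgCl2, 0.2 mM NADH, 2.0 mM PEP, 1.0 mM NaHCO3. ATP fixed at 1.1 mM and AIR varied 5–250 μM. Inhibitor at 0–50 μM added with AIR to start the reaction. NADH loss read at 340 nm, initial rate over the first 2 min. Mode from Lineweaver-Burk plots, Ki from slope replots.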

[2] = Inhibition of Escherichia coli N5-CAIR synthetase using variable amount of ATP and fixed aminoimidazole ribonucleotide by ATPase assay
How it was run: as §1, with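 “NaHCO3. AIR” for “NaHCO3. ATP”, “at 100 μM” for “at 1.1 mM”, “and ATP” for “and AIR”, “loss followed” for “loss read”, “initial velocity” for “initial rate”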

[3] = molecular target: T1, Bifunctional phosphoribosylaminoimidazole carboxylase/phosphoribosylaminoimidazole succinocarboxamide synthetase (Homo sapiens) (UniProt P22234); experiment: Inhibition of human AIR carboxylase: SAICAR synthetase at 200 uM by coupled assay
T1 sequence (whole entry): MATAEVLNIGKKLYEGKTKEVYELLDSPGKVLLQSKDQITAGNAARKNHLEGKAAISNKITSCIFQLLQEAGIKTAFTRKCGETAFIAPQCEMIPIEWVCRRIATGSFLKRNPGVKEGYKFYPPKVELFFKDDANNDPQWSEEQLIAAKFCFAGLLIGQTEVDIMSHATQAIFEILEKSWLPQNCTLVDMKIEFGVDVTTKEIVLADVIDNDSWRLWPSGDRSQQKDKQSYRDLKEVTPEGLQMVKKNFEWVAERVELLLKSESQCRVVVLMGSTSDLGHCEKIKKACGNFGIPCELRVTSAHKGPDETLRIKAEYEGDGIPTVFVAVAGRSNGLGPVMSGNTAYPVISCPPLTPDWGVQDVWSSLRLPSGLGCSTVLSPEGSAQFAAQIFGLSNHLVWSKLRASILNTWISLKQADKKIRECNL
How it was run: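 Human bifunctional AIR carboxylase:SAICAR synthetase (>95% pure by SDS-PAGE); both activities measured together by coupled assay, as described for the chicken enzyme; compounds at 200 μM.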

[4] = Inhibition of Escherichia coli N5-CAIR synthetase by phosphate assay
How it was run: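 E. coli enzyme in 50 mM HEPES pH 7.5, 20 mM KCl, 6.0 mM MgCl2, 100 μM ATP, diluted saturated NaHCO3. Compound at eight concentrations, 0.78–100 μM, with 50 μM AIR added, run 5 min at room temperature. Quenched with malachite green reagent, A600 read after at least 15 min. IC50 taken from Hill fit between enzyme + AIR and no-AIR controls.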

[5] = Inhibition of Escherichia coli N5-CAIR synthetase using variable amounts of 5-aminoimidazole ribonucleotide or ATP by ATPase assay
How it was run: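 E. coli enzyme (168 ng) in 1 mL cuvette, 50 mM HEPES pH 7.5, 20 mM KCl, 6.0 mM MgCl2, 1.0 mM NaHCO3, PK/LDH coupling (0.2 mM NADH, 2.0 mM PEP, 4 U PK, 17 U LDH). Preincubated with ATP 3 min at 37 °C. ATP fixed 1.1 mM with AIR 5–250 μM, or AIR fixed 100 μM with ATP 5–250 μM. Start with AIR plus inhibitor (0–50 μM); A340 read at 37 °C.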

[6] = Chemical stability in aqueous solution assessed as compound decomposition after 30 mins; format: physicochemical; settings: buffer, 0.5 h
[7] = Chemical stability in aqueous solution assessed as compound decomposition after 45 mins; format: physicochemical; settings: buffer, 0.75 h

Row | SMILES | IC50 [4] | further results
1 | CCN(CC)C(=O)CN1C(=O)C(=O)c2ccccc21 | 10.5 µM | Ki [1]: 29 µM; Ki [2]: 40 µM; Activity [3]: inactive
2 | Cc1nonc1NC1(O)C(=O)c2ccccc2C1=O | 2.3 µM | Ki [5]: Not Active; Stability [6]: Unstable
3 | Cc1cc2nc3c(=O)[nH]c(=O)nc-3n(C[C@H](O)[C@H](O)[C@H](O)CO)c2cc1C | 20 µM | Ki [1]: 81 µM; Ki [2]: 122 µM; Activity [3]: inactive
4 | O=C1C(=O)N(CN2CCOCC2)c2ccc(Br)cc21 | 23 µM | –
5 | CCOC(=O)C1CCN(CN2C(=O)C(=O)c3ccccc32)CC1 | 22 µM | –
6 | O=C1Nc2ccc(OC(F)(F)F)cc2C1=O | 19 µM | –
7 | COc1cc(C(F)(F)F)c(C(=O)NC2(O)C(=O)c3ccccc3C2=O)cn1 | 17 µM | –
8 | O=C1C(=O)N(CN2CCN(CN3C(=O)C(=O)c4ccccc43)C2)c2ccccc21 | 69 µM | –
9 | O=C(NC1(O)C(=O)c2ccccc2C1=O)c1cccc2c1-c1ccccc1C2=O | 8.7 µM | –
10 | COc1cscc1C(=O)NC1(O)C(=O)c2ccccc2C1=O | 17 µM | –
11 | CN1CCN(CN2C(=O)C(=O)c3ccccc32)CC1 | 37 µM | –
12 | CCOC(=O)c1noc(C)c1-c1csc(CS(=O)(=O)c2ccc(Cl)cc2)n1 | 10 µM | Ki [1]: 62 µM; Ki [2]: 43 µM; Activity [3]: inactive
13 | Cc1cc(NC2(O)C(=O)c3ccccc3C2=O)n(C)n1 | 7.8 µM | –
14 | Cc1nc(NC2(O)C(=O)c3ccccc3C2=O)cs1 | 5.6 µM | Ki [5]: Not Active; Stability [7]: Unstable
